Results taken from publication PMC4827638 (Preventive Nutrition and Food Science, 2016).
Marks after values point to notes of the source that are not given here.

Key:
Assay type in all cases: biochemical
[1] = OH radical scavenging activity; conditions: absorbance at 520 nm; triplicate
How it was run: (§1)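 Absorbance endpoint assays, read on a UV-visible spectrophotometer (H2O2 assay on a microplate reader). Percent scavenging was measured across a series of sample concentrations. IC50 was taken from a graph of inhibition percentage versus sample concentration. Triplicate analyses, reported as mean±SD.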

superoxide = conditions: xanthine-XO method, 560 nm; triplicate
How it was run: as §1

[2] = H2O2 radical scavenging activity; conditions: 405 nm; triplicate
How it was run: as §1

NO radical = conditions: nitrite scavenging effect, 520 nm; triplicate
How it was run: as §1

xanthine oxidase (XO) = xanthine oxidase (XO) (Bos taurus, UniProt P80457); assay: XO inhibitory activity
tyrosinase = assay: Tyrosinase inhibitory activity; conditions: L-DOPA substrate, 25°C, 2 min, pH 6.8; mean±SD

xanthine oxidase (XO), sequence (P80457 whole entry): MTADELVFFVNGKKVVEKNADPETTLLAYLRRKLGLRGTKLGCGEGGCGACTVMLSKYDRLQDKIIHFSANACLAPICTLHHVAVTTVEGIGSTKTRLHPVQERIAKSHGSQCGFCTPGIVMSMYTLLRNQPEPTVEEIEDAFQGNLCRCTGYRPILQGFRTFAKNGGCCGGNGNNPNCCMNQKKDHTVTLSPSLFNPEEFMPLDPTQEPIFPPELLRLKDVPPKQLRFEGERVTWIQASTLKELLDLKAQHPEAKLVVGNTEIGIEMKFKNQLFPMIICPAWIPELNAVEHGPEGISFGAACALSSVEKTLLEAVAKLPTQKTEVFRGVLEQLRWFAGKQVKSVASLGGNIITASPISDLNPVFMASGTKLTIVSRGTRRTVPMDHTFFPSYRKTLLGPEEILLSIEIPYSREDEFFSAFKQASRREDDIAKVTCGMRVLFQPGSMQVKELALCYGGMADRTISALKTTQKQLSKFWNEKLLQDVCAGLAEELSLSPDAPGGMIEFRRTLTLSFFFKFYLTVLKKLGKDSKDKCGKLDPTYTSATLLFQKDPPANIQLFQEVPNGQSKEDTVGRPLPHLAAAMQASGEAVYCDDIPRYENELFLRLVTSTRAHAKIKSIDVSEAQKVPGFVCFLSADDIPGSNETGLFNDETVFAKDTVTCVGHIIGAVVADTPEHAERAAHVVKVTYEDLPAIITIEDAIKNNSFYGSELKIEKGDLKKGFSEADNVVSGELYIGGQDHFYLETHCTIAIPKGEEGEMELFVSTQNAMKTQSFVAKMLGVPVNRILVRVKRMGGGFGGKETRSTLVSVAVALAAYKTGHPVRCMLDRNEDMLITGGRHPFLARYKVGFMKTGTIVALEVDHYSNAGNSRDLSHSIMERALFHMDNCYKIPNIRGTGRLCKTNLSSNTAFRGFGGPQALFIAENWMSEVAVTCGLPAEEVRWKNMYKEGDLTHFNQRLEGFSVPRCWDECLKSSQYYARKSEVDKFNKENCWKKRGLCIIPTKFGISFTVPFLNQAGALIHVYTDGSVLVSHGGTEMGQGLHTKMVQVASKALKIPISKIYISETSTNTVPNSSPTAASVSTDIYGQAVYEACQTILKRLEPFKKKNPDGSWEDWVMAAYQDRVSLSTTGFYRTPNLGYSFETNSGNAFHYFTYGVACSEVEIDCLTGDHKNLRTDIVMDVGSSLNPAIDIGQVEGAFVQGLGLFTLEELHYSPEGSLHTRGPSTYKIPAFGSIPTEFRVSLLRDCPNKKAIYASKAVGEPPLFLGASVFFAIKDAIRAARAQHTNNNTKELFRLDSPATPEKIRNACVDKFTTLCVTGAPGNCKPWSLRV

| SMILES | IC50 of OH radical scavenging activity [1] [µg/mL] | IC50 of O2 radical scavenging activity (superoxide) [µg/mL] | IC50 of H2O2 radical scavenging activity [2] [µg/mL] | IC50 of NO radical scavenging activity (NO radical) [µg/mL] | IC50 (xanthine oxidase (XO)) [µM] | IC50 Tyrosinase inhibition (tyrosinase) |
| --- | --- | --- | --- | --- | --- | --- |
| COc1ccc(O)c(C(C)(C)C)c1 [BHA, butylated hydroxyanisole] | 37.22 | 68.45 | 22.47 | 40.54 | – | – |
| CC1=C(O)C(=O)C(C)(O)S1 (stereo not drawn) [Thiacremonone, 2,4-dihydroxy-2,5-dimethyl-thiophene-3-one] | 92.50 | 65.05 | 12.60 | 81.53 | 246 | 101.931±2.601^a μg/mL |
| O=C1O[C@H]([C@@H](O)CO)C(O)=C1O [ascorbic acid, Ascorbic acid] | 104.93 | 99.43 | 42.42 | 122.64 | – | – |
| Cc1c(C)c2c(c(C)c1O)CC[C@@](C)(CCC[C@H](C)CCC[C@H](C)CCCC(C)C)O2 [α-tocopherol] | 12.93 ± 1.64 | 84.92 ± 2.34 | 39.40 ± 0.77 | 15.72 ± 1.22 | – | – |
